Here are results for 24 compounds from ChEMBL document CHEMBL3272255, “Substituted alpah-methylbenzyl and tricyclic arylalkyl lactamimides as inhibitors of blood platelet aggregation” (J Med Chem, 1976).

The structures appear in SMILES notation.

A short description of data set [1]: Antiplatelet activity in human platelet rich plasma assessed as inhibition of ADP-induced platelet aggregation at 30 ug/ml after 20 mins by aggregometric analysis relative to control. It is filed as functional. In a few lines: (§1)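 Human blood came from fasting donors who had taken no drugs for 5 days. It was citrated 1:9 with 3.8% sodium citrate. PRP was prepared at 100g for 10 min and PPP at 1500g for 15 min, and PRP was diluted with autologous PPP to 400000 platelets/mm³. Compound or saline control was incubated 20 min at 37°, then ADP was added at 2 μg/ml final. Percent inhibition was calculated from maximal ΔT, test vs control.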

A short description of data set [2]: Antiplatelet activity in human platelet rich plasma assessed as platelet factor-3 release at 300 ug/ml after 20 mins relative to control.
Data set [3] can be described thus: Antiplatelet activity in human platelet rich plasma assessed as inhibition of platelet factor-3 release at 30 ug/ml after 20 mins relative to control. It is filed as functional. In a few lines: (§2)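 Test compound solution was incubated in human citrated PRP at 37° for 20 min. PF3 activity was then measured by a modified Stypven test, with plasma diluted 1:10.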

The nature of data set [4]: Antiplatelet activity in human platelet rich plasma assessed as inhibition of platelet factor-3 release at 100 ug/ml after 20 mins relative to control. It is filed as functional. In a few lines: as §2
Data set [5] is described as follows: Antiplatelet activity in human platelet rich plasma assessed as inhibition of ADP-induced platelet aggregation at 10 ug/ml after 20 mins by aggregometric analysis relative to control. It is filed as functional. Summed up: as §1
Data set [6] can be described thus: Antiplatelet activity in human platelet rich plasma assessed as inhibition of ADP-induced platelet aggregation at 100 ug/ml after 20 mins by aggregometric analysis relative to control. In kind it is functional. Summed up:
as §1

Data set [7] concerns Cavia porcellus. The data set is described as follows: Antiplatelet activity in guinea pig assessed as inhibition of 0.8 ug/ml ADP-induced platelet aggregation measured as change in light transmittance at 30 mg/kg, po for 4 days measured at 2 hrs post last dose by aggregometric analysis relative to control. It is filed as functional. In a few lines:
(§3)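 Dosing was oral by stomach tube for 4 days, alongside an untreated control group. Blood was drawn by heart puncture 2 h after the final dose, then citrated PRP was isolated and adjusted for aggregometry. ADP was added in vitro at the stated concentration. The read-out was the maximum increase in light transmittance (ΔT); group means were compared, treated vs control.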

Data set [8] concerns Cavia porcellus. The data set is described as follows: Antiplatelet activity in guinea pig assessed as inhibition of 0.45 ug/ml ADP-induced platelet aggregation measured as area between aggregation curve and baseline transmittance at 30 mg/kg, po for 4 days measured at 2 hrs post last dose by aggregometric analysis relative to control. In kind it is functional. In a few lines: (§4)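 Guinea pigs were dosed by stomach tube at the stated dose daily for 4 days, with an untreated control group kept in parallel. Blood was taken by heart puncture 2 h after the last dose, and citrated PRP was isolated and adjusted. ADP was added in vitro. Total response was the area between the aggregation curve and baseline transmittance over 5 min, measured by planimeter. Percent inhibition came from group-average total response, treated vs control.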

The subject of data set [9] is Cavia porcellus. The data set is described as follows: Antiplatelet activity in guinea pig assessed as inhibition of 0.8 ug/ml ADP-induced platelet aggregation measured as area between aggregation curve and baseline transmittance at 30 mg/kg, po for 4 days measured at 2 hrs post last dose by aggregometric analysis relative to control. In kind it is functional. Summed up: as §4

Data set [10] relates to Cavia porcellus. As to the kind of experiment: Antiplatelet activity in guinea pig assessed as 0.45 ug/ml ADP-induced platelet aggregation measured as change in light transmittance at 100 mg/kg, po for 4 days measured at 2 hrs post last dose by aggregometric analysis.
Data set [11] relates to Cavia porcellus. As to the kind of experiment: Antiplatelet activity in guinea pig assessed as inhibition of 0.45 ug/ml ADP-induced platelet aggregation measured as area between aggregation curve and baseline transmittance at 100 mg/kg, po for 4 days measured at 2 hrs post last dose by aggregometric analysis relative to control. It is filed as functional. Summed up:
as §4

Data set [12] deals with Cavia porcellus. As to the kind of experiment: Antiplatelet activity in guinea pig assessed as inhibition of 0.45 ug/ml ADP-induced platelet aggregation measured as change in light transmittance at 30 mg/kg, po for 4 days measured at 2 hrs post last dose by aggregometric analysis relative to control. It is filed as functional. Summed up:
as §3

Data set [13] concerns Cavia porcellus. As to the kind of experiment: Antiplatelet activity in guinea pig assessed as inhibition of 0.8 ug/ml ADP-induced platelet aggregation measured as change in light transmittance at 100 mg/kg, po for 4 days measured at 2 hrs post last dose by aggregometric analysis relative to control. In kind it is functional. Summed up:
as §3

Data set [14] relates to Cavia porcellus. The data set is described as follows: Antiplatelet activity in guinea pig assessed as inhibition of 0.8 ug/ml ADP-induced platelet aggregation measured as area between aggregation curve and baseline transmittance at 100 mg/kg, po for 4 days measured at 2 hrs post last dose by aggregometric analysis relative to control. It is filed as functional. In a few lines:
as §4

Data set [15] deals with Cavia porcellus. As to the kind of experiment: Toxicity in guinea pig assessed as mortality at 300 mg/kg, po measured after third dose. It is filed as organism-based. The conditions noted are these: in vivo. On the set-up: dose 300 mg/kg, route oral.

`O=C(CO)OC(CC1CCCCN1)c1ccc(C=C2c3ccccc3-c3ccccc32)cc1` (stereo not drawn): the inhibition at 30 µg/mL in [1] was 28%. For the same compound, the “%max” value came to 0.747% in data set [2], 0.003% in data set [3] and 0.162% in [4]. In addition, the inhibition at 10 µg/mL in data set [5] is 1%. For the same compound, the inhibition at 100 µg/mL in [6] came to 99%.
As for `CC(/N=C1\CCCCCN1)c1ccc(OCCCOc2ccccc2)cc1` (stereo not drawn), in data set [1], the inhibition at 30 µg/mL was found to be 14%. The inhibition at 10 µg/mL in data set [5] came to 0%. In addition, the inhibition at 100 µg/mL in data set [6] was 100%.
Take `CCN(CC)CCN(CC(O)c1ccccc1)c1cc(Cl)ccc1Cl` (stereo not drawn): the inhibition at 30 µg/mL in data set [1] worked out at 10%. The “%max” value in [2] was determined as 0.52%; in data set [4], 0.1%. The inhibition at 100 µg/mL in data set [6] amounted to 62%.
`CC(/N=C1\CCCCCN1)c1ccc(C=C(c2ccccc2)c2ccccc2)cc1.Cl` (stereo not drawn): the inhibition at 30 µg/mL in [1] came out at 21%. For the same compound, the “%max” value came out at 2.3% in data set [2] and 0.23% in [4]. Further, in data set [5], the inhibition at 10 µg/mL turned out to be 0%. Moreover, the inhibition at 100 µg/mL in data set [6] was 100%.
With `CC(/N=C1\CCCCCN1)c1ccc(Oc2ccccc2)cc1.Cl` (stereo not drawn), the ΔT % at 30 mg/kg came to 42.2% with Cavia porcellus [7] and 24.4% with Cavia porcellus [12]. In addition, the inhibition at 30 µg/mL in [1] came to 25%. Also, the figures for the “%max” value in data set [2] and in [4] were 0.26% and 0.01%, respectively. Further, the inhibition in vivo at 30 mg/kg with Cavia porcellus [8] is 53%; with Cavia porcellus [9] it was 38%. The ΔT % at 100 mg/kg with Cavia porcellus [10] was 17.7%; in the data set on Cavia porcellus [13] it was 49%. For the same compound, the inhibition at 10 µg/mL in data set [5] is 15%. Also, the inhibition in vivo at 100 mg/kg in the data set with Cavia porcellus [11] is 29%; with Cavia porcellus [14], 8%. The inhibition at 100 µg/mL in [6] was 100%.
Regarding `CC(/N=C1\CCCCCN1)c1ccc(C=C2c3ccccc3-c3ccccc32)cc1.Cl` (stereo not drawn), the inhibition at 30 µg/mL in [1] worked out at 38%. Also, the “%max” value is 0.42% in [2] and 0.02% in [4]. Besides, the inhibition at 10 µg/mL in data set [5] is 6%. For the same compound, the inhibition at 100 µg/mL in data set [6] was 100%.
As for `CC(/N=C1\CCCCCN1)c1ccc2c(ccc3ccccc32)c1.Cl` (stereo not drawn), the inhibition at 30 µg/mL in data set [1] worked out at 43%. The entries for the “%max” value in data set [2] and in [4] were 2.6% and 0.06%, respectively. In data set [5], the inhibition at 10 µg/mL is 4%. Further, in data set [6], the inhibition at 100 µg/mL stood at 100%.
In the same order, the values of `CC(/N=C1\CCCCCN1)c1ccc2c(c1)Cc1ccccc1-2.Cl` (stereo not drawn) are 43%, 1.5%, 0.06%, 0% and 100%.
Take `CC(/N=C1\CCCCCN1)c1cc(C(C)(C)C)cc2c1CCC2(C)C` (stereo not drawn): the inhibition at 30 µg/mL in [1] stood at 22%. The inhibition at 10 µg/mL in [5] amounted to 0%. Also, the inhibition at 100 µg/mL in [6] was found to be 100%.
Regarding `CC(/N=C1\CCCCCN1)c1ccc2sc3ccccc3c2c1.Cl` (stereo not drawn), the ΔT % at 30 mg/kg is 43.6% in the data set with Cavia porcellus [7] and 20.4% in the data set on Cavia porcellus [12]. Also, the inhibition at 30 µg/mL in data set [1] was 52%. The “%max” value in data set [2] amounted to 0.18%; in data set [4] it was 0.013%. In addition, the inhibition in vivo at 30 mg/kg came to 0% with Cavia porcellus [8] and 3% with Cavia porcellus [9]. Also, the figures for the ΔT % at 100 mg/kg in the data set with Cavia porcellus [10] and in the data set with Cavia porcellus [13] were 32% and 53.6%, respectively. The inhibition at 10 µg/mL in data set [5] was 2%. For the same compound, the inhibition in vivo at 100 mg/kg in the data set on Cavia porcellus [11] and in the data set on Cavia porcellus [14] was 0% throughout. In addition, the inhibition at 100 µg/mL in data set [6] amounted to 100%.
In the case of `CC(/N=C1\CCCCCN1)c1ccc(OCCCc2ccccc2)cc1` (stereo not drawn), the inhibition at 100 µg/mL in [6] worked out at 74%.
Same read-out and setting: the result for `CC(/N=C1\CCCCCN1)c1ccc2oc3ccccc3c2c1` (stereo not drawn) reads 67%.
With `CC(/N=C1\CCCN1C)c1ccc(CCc2ccccc2)cc1` (stereo not drawn), the inhibition at 30 µg/mL in data set [1] came to 29%. In addition, the inhibition at 100 µg/mL in data set [6] came out at 100%.
With `Cc1cc2c(cc1C(C)/N=C1\CCCCCN1)C(C)(C)CCC2(C)C` (stereo not drawn), the inhibition at 100 µg/mL in data set [6] came to 77%.
For the compound `CC(/N=C1/CCCCCN1)c1cccc2ccccc12.Cl` (stereo not drawn), the ΔT % at 30 mg/kg with Cavia porcellus [7] worked out at 29%; with Cavia porcellus [12], 7%. For the same compound, in data set [1], the inhibition at 30 µg/mL is 46%. The results for the “%max” value in data set [2] and in data set [4] were 0.037% and 0.003%, respectively. The values for the inhibition in vivo at 30 mg/kg in the data set on Cavia porcellus [8] and in the data set with Cavia porcellus [9] were 33% and 0%, respectively. Further, the ΔT % at 100 mg/kg with Cavia porcellus [10] was found to be 7.1%; with Cavia porcellus [13], 21.6%. Moreover, the inhibition at 10 µg/mL in data set [5] was 0%. The inhibition in vivo at 100 mg/kg in the data set with Cavia porcellus [11] and with Cavia porcellus [14] was 0% in each case. Moreover, the inhibition at 100 µg/mL in [6] stood at 70%. In addition, in the data set with Cavia porcellus [15], the Activity result is given as “Toxic”.
Consider `CC(/N=C1\CCCN1)c1cccc(OCCCCOc2ccccc2)c1` (stereo not drawn), for which the inhibition at 30 µg/mL in data set [1] is 16%. Also, the inhibition at 10 µg/mL in data set [5] was 0%. Moreover, in data set [6], the inhibition at 100 µg/mL turned out to be 100%.
For `CCCCCCCCCCCCCc1ccc(C(C)/N=C2\CCCCCN2)cc1` (stereo not drawn), in that order: 33%, 16% and 100%.
With `CC(/N=C1\CCCCCN1)c1ccc(C2CCCCC2)cc1.Cl` (stereo not drawn), in [1], the inhibition at 30 µg/mL is 31%. Further, the figures for the “%max” value in data set [2] and in data set [4] were 0.62% and 0.004%, respectively. In [5], the inhibition at 10 µg/mL is 9%. In data set [6], the inhibition at 100 µg/mL is 100%.
Consider `CCCCCCCCCCCCOc1ccc(C(C)/N=C2\CCCCCN2)cc1` (stereo not drawn), for which the inhibition at 100 µg/mL in [6] was 64%.
With `CC(/N=C1\CCCCCN1)c1ccc(CCc2ccccc2)cc1.Cl` (stereo not drawn), in data set [1], the inhibition at 30 µg/mL stood at 37%. Also, the “%max” value in data set [2] is 0.91%; in data set [3], 0%; in data set [4], 0.013%. The inhibition at 10 µg/mL in data set [5] amounted to 8%. Also, the inhibition at 100 µg/mL in data set [6] stood at 78%.
On to `CC(/N=C1\CCCCCN1)c1ccc(-c2ccccc2)cc1.Cl` (stereo not drawn), for which, in data set [1], the inhibition at 30 µg/mL was found to be 44%. In addition, the “%max” value was 0.76% in data set [2] and 0.04% in data set [4]. For the same compound, the inhibition at 10 µg/mL in [5] was determined as 0%. Also, the inhibition at 100 µg/mL in data set [6] is 100%.
As for `CC(/N=C1\CCCN1)c1ccc2oc3ccccc3c2c1` (stereo not drawn), the inhibition at 30 µg/mL in [1] came to 42%. Moreover, the inhibition at 10 µg/mL in data set [5] worked out at 10%. In [6], the inhibition at 100 µg/mL was 100%.
In the same order, the values of `CC(/N=C1\CCCCCCCN1)c1ccc2c(c1)Cc1ccccc1-2` (stereo not drawn) are 62%, 6% and 100%.
For `CC(/N=C1\CCCCCN1)c1ccccc1OCCc1ccccc1` (stereo not drawn), in that order: 30%, 11% and 81%.
